# ChEMBL document CHEMBL4689842, “EUbOPEN Chemogenomics Library wave 1” (2021)
# “And” between values parts separate entries of the source, which are not always exact repeats. Identical values can stand only once.
# System: U2OS
# Test: Multiplex assay against U2OS
# Type: toxicity, cell-based
# Conditions: human
# Method in brief: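 With compound added, live cells were imaged on a CQ1 microscope at 37°C and 5% CO2; staining with Hoechst33342, BioTracker Green Microtubule Cytoskeleton Dye, MitoTracker Red and Annexin V Alexa Fluor 680 had been done at seeding. The CellPathfinder machine-learning gating scheme split cells into Hoechst high-intensity objects or normal cells, normal cells into healthy, pyknosed or fragmented nuclei, and pyknosed cells into mitotic or apoptotic. The tubulin, mitochondrial-mass and membrane-permeability phenotypes are per cents of healthy-nucleus cells.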
# [1] = 12 h, 10 µM, compound concentration 10 uM, replicate 1
# [2] = 12 h, 10 µM, compound concentration 10 uM, replicate 2
# [3] = 24 h, 10 µM, compound concentration 10 uM, replicate 1
# [4] = 24 h, 10 µM, compound concentration 10 uM, replicate 2
# [5] = 12 h, 1 µM, compound concentration 1 uM, replicate 1
# [6] = 12 h, 1 µM, compound concentration 1 uM, replicate 2
# [7] = 24 h, 1 µM, compound concentration 1 uM, replicate 1
# [8] = 24 h, 1 µM, compound concentration 1 uM, replicate 2
# [9] = 48 h, 10 µM, compound concentration 10 uM, replicate 1
# [10] = 48 h, 10 µM, compound concentration 10 uM, replicate 2
smiles,measurement,setting,value
Cn1nc(C(=O)NCc2ccc(C(=O)O)cc2)cc1-c1ccc2[nH]ccc2c1 [BI 4395],Population Apoptotic (%),[1],42%
same,Population Fragmented Nuclei (%),[1],4%
same,Population Healthy Nuclei (%),[1],87% and 92%
same,Population Hoechst High Intensity Objects (%),[1],2% and 3%
same,Population Membrane Permeable-Phenotype (%),[1],9% and 4%
same,Population Mitochondria Different-Phenotype (%),[1],17%
same,Population Mitotic Cells (%),[1],57%
same,Population Normal (%),[1],97% and 96%
same,Population Pyknosed Nuclei (%),[1],8%
same,Population Tubulin-Different-Phenotype (%),[1],21% and 16%
same,Total Cell Count,[1],177 and 225
same,Population Fragmented Nuclei (%),[2],9% and 7%
same,Population Healthy Nuclei (%),[2],89%
same,Population Hoechst High Intensity Objects (%),[2],11%
same,Population Membrane Permeable-Phenotype (%),[2],8%
same,Population Mitochondria Different-Phenotype (%),[2],35% and 23%
same,Population Mitotic Cells (%),[2],50% and 100%
same,Population Normal (%),[2],88%
same,Population Pyknosed Nuclei (%),[2],2% and 3%
same,Population Tubulin-Different-Phenotype (%),[2],30%
same,Total Cell Count,[2],84 and 159
same,Population Apoptotic (%),[3],18% and 33%
same,Population Fragmented Nuclei (%),[3],4% and 1%
same,Population Healthy Nuclei (%),[3],95%
same,Population Hoechst High Intensity Objects (%),[3],1%
same,Population Membrane Permeable-Phenotype (%),[3],6%
same,Population Mitochondria Different-Phenotype (%),[3],18% and 24%
same,Population Mitotic Cells (%),[3],81% and 66%
same,Population Normal (%),[3],98%
same,Population Pyknosed Nuclei (%),[3],6% and 2%
same,Population Tubulin-Different-Phenotype (%),[3],20%
same,Total Cell Count,[3],253 and 307
same,Population Apoptotic (%),[4],40% and 60%
same,Population Fragmented Nuclei (%),[4],7% and 5%
same,Population Healthy Nuclei (%),[4],87% and 89%
same,Population Hoechst High Intensity Objects (%),[4],7% and 6%
same,Population Membrane Permeable-Phenotype (%),[4],9% and 8%
same,Population Mitochondria Different-Phenotype (%),[4],15% and 40%
same,Population Mitotic Cells (%),[4],60% and 40%
same,Population Normal (%),[4],92% and 93%
same,Population Pyknosed Nuclei (%),[4],5%
same,Population Tubulin-Different-Phenotype (%),[4],34% and 29%
same,Total Cell Count,[4],199 and 102
COCC(=O)NC/C=C/c1ccc2ncnc(Nc3ccc(Oc4ccc(C)nc4)c(C)c3)c2c1 [CP-724714],Population Apoptotic (%),[5],40% and 33%
same,Population Fragmented Nuclei (%),[5],7% and 4%
same,Population Healthy Nuclei (%),[5],80% and 89%
same,Population Hoechst High Intensity Objects (%),[5],3%
same,Population Membrane Permeable-Phenotype (%),[5],42% and 18%
same,Population Mitochondria Different-Phenotype (%),[5],29% and 18%
same,Population Mitotic Cells (%),[5],60% and 66%
same,Population Normal (%),[5],96%
same,Population Pyknosed Nuclei (%),[5],11% and 6%
same,Population Tubulin-Different-Phenotype (%),[5],18%
same,Total Cell Count,[5],178 and 153
same,Population Fragmented Nuclei (%),[6],3% and 8%
same,Population Healthy Nuclei (%),[6],82% and 87%
same,Population Hoechst High Intensity Objects (%),[6],6% and 4%
same,Population Membrane Permeable-Phenotype (%),[6],49% and 27%
same,Population Mitochondria Different-Phenotype (%),[6],43% and 20%
same,Population Mitotic Cells (%),[6],53% and 100%
same,Population Normal (%),[6],93% and 95%
same,Total Cell Count,[6],95 and 141
same,Population Apoptotic (%),[1],51%
same,Population Fragmented Nuclei (%),[1],17%
same,Population Healthy Nuclei (%),[1],62%
same,Population Hoechst High Intensity Objects (%),[1],13%
same,Population Membrane Permeable-Phenotype (%),[1],35%
same,Population Mitochondria Different-Phenotype (%),[1],87%
same,Population Mitotic Cells (%),[1],48%
same,Population Normal (%),[1],86%
same,Population Pyknosed Nuclei (%),[1],20%
same,Total Cell Count,[1],167
same,Population Apoptotic (%),[2],80%
same,Population Fragmented Nuclei (%),[2],18%
same,Population Healthy Nuclei (%),[2],63%
same,Population Hoechst High Intensity Objects (%),[2],11%
same,Population Membrane Permeable-Phenotype (%),[2],37%
same,Population Mitochondria Different-Phenotype (%),[2],94%
same,Population Mitotic Cells (%),[2],20%
same,Population Normal (%),[2],88%
same,Population Pyknosed Nuclei (%),[2],18%
same,Population Tubulin-Different-Phenotype (%),[2],100%
same,Total Cell Count,[2],62
same,Population Apoptotic (%),[7],50% and 38%
same,Population Fragmented Nuclei (%),[7],10% and 2%
same,Population Healthy Nuclei (%),[7],71% and 90%
same,Population Hoechst High Intensity Objects (%),[7],1% and 2%
same,Population Mitotic Cells (%),[7],50% and 61%
same,Population Normal (%),[7],98% and 97%
same,Population Pyknosed Nuclei (%),[7],17%
same,Total Cell Count,[7],186 and 209
same,Population Apoptotic (%),[8],62% and 36%
same,Population Fragmented Nuclei (%),[8],8% and 3%
same,Population Healthy Nuclei (%),[8],75% and 89%
same,Population Hoechst High Intensity Objects (%),[8],3% and 7%
same,Population Membrane Permeable-Phenotype (%),[8],40% and 20%
same,Population Mitochondria Different-Phenotype (%),[8],53% and 26%
same,Population Mitotic Cells (%),[8],37% and 63%
same,Population Normal (%),[8],96% and 92%
same,Population Pyknosed Nuclei (%),[8],15% and 6%
same,Total Cell Count,[8],106 and 180
same,Population Apoptotic (%),[3],60%
same,Population Fragmented Nuclei (%),[3],20%
same,Population Healthy Nuclei (%),[3],45%
same,Population Hoechst High Intensity Objects (%),[3],8%
same,Population Membrane Permeable-Phenotype (%),[3],46%
same,Population Mitochondria Different-Phenotype (%),[3],98%
same,Population Mitotic Cells (%),[3],39%
same,Population Normal (%),[3],91%
same,Population Pyknosed Nuclei (%),[3],33%
same,Population Tubulin-Different-Phenotype (%),[3],100%
same,Total Cell Count,[3],156
same,Population Fragmented Nuclei (%),[4],16%
same,Population Healthy Nuclei (%),[4],54%
same,Population Hoechst High Intensity Objects (%),[4],11%
same,Population Membrane Permeable-Phenotype (%),[4],51%
same,Population Mitochondria Different-Phenotype (%),[4],96%
same,Population Mitotic Cells (%),[4],40%
same,Population Normal (%),[4],88%
same,Population Pyknosed Nuclei (%),[4],28%
same,Total Cell Count,[4],60
same,Population Apoptotic (%),[9],76%
same,Population Fragmented Nuclei (%),[9],22%
same,Population Healthy Nuclei (%),[9],44%
same,Population Hoechst High Intensity Objects (%),[9],4%
same,Population Membrane Permeable-Phenotype (%),[9],57%
same,Population Mitochondria Different-Phenotype (%),[9],91%
same,Population Mitotic Cells (%),[9],23%
same,Population Normal (%),[9],95%
same,Population Pyknosed Nuclei (%),[9],32%
same,Population Tubulin-Different-Phenotype (%),[9],100%
same,Total Cell Count,[9],163
same,Population Apoptotic (%),[10],45%
same,Population Fragmented Nuclei (%),[10],14%
same,Population Healthy Nuclei (%),[10],52%
same,Population Hoechst High Intensity Objects (%),[10],14%
same,Population Membrane Permeable-Phenotype (%),[10],84%
same,Population Mitochondria Different-Phenotype (%),[10],96%
same,Population Mitotic Cells (%),[10],55%
same,Population Normal (%),[10],85%
same,Total Cell Count,[10],71
COc1cc2ncnc(Nc3ccc(F)c(Cl)c3)c2cc1NC(=O)/C=C/CN1CCCCC1 [DACOMITINIB ANHYDROUS],Population Apoptotic (%),[5],5%
same,Population Fragmented Nuclei (%),[5],6%
same,Population Healthy Nuclei (%),[5],84%
same,Population Hoechst High Intensity Objects (%),[5],6%
same,Population Membrane Permeable-Phenotype (%),[5],72%
same,Population Mitochondria Different-Phenotype (%),[5],3%
same,Population Mitotic Cells (%),[5],94%
same,Population Normal (%),[5],93%
same,Population Pyknosed Nuclei (%),[5],8%
same,Population Tubulin-Different-Phenotype (%),[5],45%
same,Total Cell Count,[5],197
same,Population Apoptotic (%),[6],60%
same,Population Fragmented Nuclei (%),[6],11%
same,Population Hoechst High Intensity Objects (%),[6],8%
same,Population Membrane Permeable-Phenotype (%),[6],24%
same,Population Mitochondria Different-Phenotype (%),[6],32%
same,Population Mitotic Cells (%),[6],40%
same,Population Normal (%),[6],91%
same,Population Pyknosed Nuclei (%),[6],4%
same,Population Tubulin-Different-Phenotype (%),[6],69%
same,Total Cell Count,[6],127
same,Population Apoptotic (%),[1],0%
same,Population Fragmented Nuclei (%),[1],3%
same,Population Healthy Nuclei (%),[1],92%
same,Population Hoechst High Intensity Objects (%),[1],3%
same,Population Membrane Permeable-Phenotype (%),[1],31%
same,Population Mitochondria Different-Phenotype (%),[1],7%
same,Population Mitotic Cells (%),[1],100%
same,Population Normal (%),[1],96%
same,Population Pyknosed Nuclei (%),[1],4%
same,Population Tubulin-Different-Phenotype (%),[1],15%
same,Total Cell Count,[1],182
same,Population Fragmented Nuclei (%),[2],14%
same,Population Healthy Nuclei (%),[2],82%
same,Population Hoechst High Intensity Objects (%),[2],10%
same,Population Membrane Permeable-Phenotype (%),[2],10%
same,Population Mitochondria Different-Phenotype (%),[2],17%
same,Population Normal (%),[2],89%
same,Population Pyknosed Nuclei (%),[2],2%
same,Population Tubulin-Different-Phenotype (%),[2],18%
same,Total Cell Count,[2],118
same,Population Apoptotic (%),[7],46%
same,Population Fragmented Nuclei (%),[7],9%
same,Population Healthy Nuclei (%),[7],81%
same,Population Hoechst High Intensity Objects (%),[7],5%
same,Population Membrane Permeable-Phenotype (%),[7],65%
same,Population Mitochondria Different-Phenotype (%),[7],5%
same,Population Mitotic Cells (%),[7],53%
same,Population Normal (%),[7],94%
same,Population Pyknosed Nuclei (%),[7],9%
same,Population Tubulin-Different-Phenotype (%),[7],39%
same,Total Cell Count,[7],262
same,Population Apoptotic (%),[8],75%
same,Population Fragmented Nuclei (%),[8],14%
same,Population Healthy Nuclei (%),[8],78%
same,Population Membrane Permeable-Phenotype (%),[8],11%
same,Population Mitochondria Different-Phenotype (%),[8],50%
same,Population Mitotic Cells (%),[8],25%
same,Population Pyknosed Nuclei (%),[8],7%
same,Population Tubulin-Different-Phenotype (%),[8],58%
same,Total Cell Count,[8],158
same,Population Apoptotic (%),[3],40%
same,Population Fragmented Nuclei (%),[3],5%
same,Population Healthy Nuclei (%),[3],86%
same,Population Hoechst High Intensity Objects (%),[3],2%
same,Population Membrane Permeable-Phenotype (%),[3],15%
same,Population Mitochondria Different-Phenotype (%),[3],10%
same,Population Mitotic Cells (%),[3],59%
same,Population Normal (%),[3],97%
same,Population Pyknosed Nuclei (%),[3],8%
same,Population Tubulin-Different-Phenotype (%),[3],14%
same,Total Cell Count,[3],184
same,Population Apoptotic (%),[4],50%
same,Population Fragmented Nuclei (%),[4],6%
same,Population Healthy Nuclei (%),[4],87%
same,Population Hoechst High Intensity Objects (%),[4],9%
same,Population Membrane Permeable-Phenotype (%),[4],18%
same,Population Mitochondria Different-Phenotype (%),[4],24%
same,Population Mitotic Cells (%),[4],50%
same,Population Normal (%),[4],90%
same,Population Pyknosed Nuclei (%),[4],5%
same,Population Tubulin-Different-Phenotype (%),[4],22%
same,Total Cell Count,[4],114
